Most compounds without a hit are left out; they make up all but 3.1% or so of the library.
Myeloid diff 2: promotes myeloid progenitor differentiation | ER-HoxA9 myeloid progenitors, lysozyme-GFP differentiation, flow cytometry | calls only at 10 µM | 360,000 tested, 1% active | AID 624256;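 active = normalized GFP-positive differentiation at or above the plate's own cutoff, the solvent-only control mean plus 3 SD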;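 also: cells exposed to compound for four days before flow analysis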
core dimer inh: HCV core protein dimerization inhibition. TR-FRET GST/Flag-core106 dimerization, 1536-well. inhibition, % at 5 µM. 300,000 tested, 0.33% active. AID 1899;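 active = inhibition above the mean of all tested compounds plus 3 SD, set per screening campaign, cut at about 45% in these data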
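Material: Tagged HCV core106 pair (GST and Flag) | Amount: GST-core106 13.5 nM, Flag-core106 17 nM | Medium: KF-containing HEPES buffer, pH 7.45, DTT, CHAPS, BSA | Reagent: Eu donor and XL665 acceptor anti-tag antibodies | Schedule: 4 h at 22.5 °C | Technique: Time-resolved FRET, ex 340 nm, em 617 and 671 nm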
PP5 primary: blocks human protein phosphatase 5 activity; P53041; purified PP5c, OMFP substrate fluorescence; inhibition, % at 6.7 µM; 320,000 tested, 0.18% active; AID 1987;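 active = inhibition above the campaign's mean inhibition across all tested compounds plus 3 SD, cut at about 9.5% in these data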
Target sequence (P53041 whole entry, looked up): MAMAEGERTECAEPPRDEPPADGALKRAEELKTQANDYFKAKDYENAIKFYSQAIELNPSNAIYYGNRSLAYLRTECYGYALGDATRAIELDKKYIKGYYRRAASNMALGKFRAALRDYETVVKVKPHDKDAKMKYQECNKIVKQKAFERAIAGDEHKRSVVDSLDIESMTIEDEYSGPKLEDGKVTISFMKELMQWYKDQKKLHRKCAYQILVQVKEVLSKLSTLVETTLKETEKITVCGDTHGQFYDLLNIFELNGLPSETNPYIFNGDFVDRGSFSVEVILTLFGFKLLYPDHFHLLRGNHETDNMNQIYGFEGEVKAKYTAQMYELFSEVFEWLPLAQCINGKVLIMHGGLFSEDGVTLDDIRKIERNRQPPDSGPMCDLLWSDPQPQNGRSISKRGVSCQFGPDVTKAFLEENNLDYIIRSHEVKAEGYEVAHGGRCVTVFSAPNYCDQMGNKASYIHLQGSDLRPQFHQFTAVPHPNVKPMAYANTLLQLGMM
PP1 inh: counter-screen for PP5 inhibitors: inhibitors of human PP1-alpha. P62136. purified PP1alpha, OMFP fluorescence. inhibition, % at 6.7 µM. 320,000 tested, 0.9% active. AID 2235;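 active = inhibition above the mean inhibition of all tested compounds plus 3 SD, computed separately for each screening campaign, cut at about 15% in these data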
NadD inh: blocks S. aureus nicotinate mononucleotide adenylyltransferase. 360,000 tested, 0.78% active. purified NadD enzyme, colorimetric absorbance read-out. inhibition, % at 20 µM; in the data active = inhibition above about 26%
Fh CTSL1 inh: counter-screen for PFM18AAP inhibitors: inhibitors of F. hepatica cathepsin L1; recombinant F. hepatica cathepsin L1, Z-Leu-Arg-MCA fluorescence; inhibition, % at 5.96 µM; 300,000 tested, 0.49% active; AID 1906;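 active = inhibition above the mean of all tested compounds plus 3 SD, set per screening campaign, cut at about 17% in these data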
Myeloid diff: compounds promoting myeloid differentiation; shares compounds with Myeloid diff 2; ER-HoxA9 myeloid progenitors, GFP/Mac1 double-positive flow; calls only; 2,300 tested, 2% active;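 active = share of green or green-and-red cells above 9 and 9% in run 1 or 4 and 3% in run 2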
GFP autofluor: counter-screen for myeloid differentiation promoters: compound fluorescence | shares compounds with Myeloid diff 2 | ER-HoxA9 myeloid progenitors, no estrogen, GFP autofluorescence flow cytometry; vehicle wells 0%, positive control 100% | fluorescence response, % (no concentration beside the values) | 2,300 tested, 7.4% active;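 active = over 5% cells positive for green fluorescent reporter, or over 2% positive for both it and APC stain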
A number is an active result; . = inactive; / = not tested or not shown; + = active, no number.

SMILES | Myeloid diff 2 | core dimer inh | PP5 primary | PP1 inh | NadD inh | Fh CTSL1 inh | Myeloid diff | GFP autofluor
CC(=O)Nc1ccc(NC2=CC(=O)c3ccccc3C2=O)cc1 | . | . | . | . | . | . | / | /
CN1CCN(C2CN(Cc3cn(Cc4cccc(C(F)(F)F)c4)nn3)S(=O)(=O)C2)CC1 (stereo not drawn) | . | / | / | / | . | / | / | /
NNc1nc2c(F)cc(F)cc2s1 | + | . | . | . | . | . | . | .
Cc1onc(-c2ccccc2)c1C(=O)Nc1ccc(S(=O)(=O)Nc2nccs2)cc1 | . | . | . | . | . | . | / | /
CCn1c(=O)n(CC(=O)N(C)Cc2ccccc2)c(=O)c2ccccc21 | + | . | . | . | . | . | . | .
O=C(O)c1ccc(NC2=C/C(=N/S(=O)(=O)c3ccccc3)c3ccccc3C2=O)cc1 | . | / | / | / | . | / | / | /
Cc1ccnn1CCC(=O)N1CCCC(Nc2ccc(C(C)C)cc2)C1 (stereo not drawn) | . | / | / | / | . | / | / | /
CCN(CC)c1ccc(/C=C2\CCC(/C=C(/C#N)C(=O)Nc3ccccc3F)=C2N2CCOCC2)cc1 | . | / | / | / | . | / | / | /
COc1cc2nc(CN(C)Cc3nc4ccccc4c(=O)[nH]3)[nH]c(=O)c2cc1OC | . | . | . | . | . | . | . | .
O=C(COc1ccccc1)N=C1SC2CS(=O)(=O)CC2N1c1cccc(F)c1 (stereo not drawn) | . | . | . | . | . | . | / | /
CCCCn1c(=O)[nH]c2c(oc3ccccc32)c1=O | + | . | . | . | . | . | . | .
Cc1ccc([C@H]2C[C@@H](O)[C@H](n3cc(COC(=O)c4ccccc4)nn3)CN2Cc2cccs2)cc1 | . | / | / | / | . | / | . | .
CN(C)c1ccc(S(=O)(=O)NCC(=O)N2CCN(c3ccccc3)CC2)cc1[N+](=O)[O-] | + | . | . | . | . | . | . | .
COc1ccc(N(Cc2cc3ccccc3[nH]c2=O)C(=O)C2CCCO2)cc1 (stereo not drawn) | . | . | . | . | . | . | / | /
CS(=O)(=O)NCCSCc1ccco1 | . | . | . | . | . | . | . | .
CCC(C)(C)NC(=O)C(c1ccc(C)o1)N(C(=O)c1csnn1)c1cccc(F)c1 (stereo not drawn) | . | . | . | . | . | . | . | .
CC(C)N(Cc1cc2ccccc2[nH]c1=O)C(=O)C1CCCCC1 | . | . | . | . | . | . | . | .
CC(C)OC(=O)NC(C)(C)COC(=O)Nc1cccc(Cl)c1 | . | . | . | . | . | . | . | .
Cn1c(=O)c2c(ncn2Cc2ccc(Cl)cc2)n(C)c1=O | . | . | . | . | . | . | / | /
Cc1c(OCC(=O)NCc2ccccn2)ccc2c(-c3ccccc3)cc(=O)oc12 | + | . | . | . | . | . | . | .
CC(C)CC(N)c1csc(Nc2ccc(C(=O)NCCCO)cn2)n1 (stereo not drawn) | . | / | / | / | . | / | / | /
COc1ccc(CN(C)C(=O)C(Cc2ccccc2)NC(=O)c2ccccc2)c(OC)c1 (stereo not drawn) | . | . | . | . | . | . | / | /
COc1ccc(CN2CCC[C@]3(N[C@H](c4ccc(C)cc4)[C@@H]4C(=O)N(Cc5ccccc5)C(=O)[C@@H]43)C2=O)cc1 | . | / | / | / | . | / | . | .
COc1ccc(CCNC(=O)C2CC(=O)N(C3CCCCC3)C2)cc1OC (stereo not drawn) | . | . | . | . | . | . | / | /
COCCNC(=O)c1c(N)n(CCC2=CCCCC2)c2nc3ccccc3nc12 | . | . | . | . | . | . | . | .
SMILES | Myeloid diff 2 | core dimer inh | PP5 primary | PP1 inh | NadD inh | Fh CTSL1 inh | Myeloid diff | GFP autofluor
COCCCN1C(=O)C(=O)/C(=C(/O)c2ccc(OC(C)C)cc2)C1c1ccncc1 (stereo not drawn) | . | . | . | . | . | . | . | .
O=C(CNC(=O)c1ccc(Oc2ccccc2)cc1)OC1CCCCC1=O (stereo not drawn) | + | . | . | . | . | 19 | . | .
O=C1N[C@@H](Cc2ccccc2)COC(=O)[C@@H](Cc2ccc(F)cc2)CC/C=C/C[C@@H]1CC(=O)N(CCO)Cc1ccccc1 | + | / | / | / | . | / | . | .
O=C(O)CCCC(=O)N1CCOCCOCCOCCOCC1 | . | . | . | . | . | . | / | /
COC(=O)c1ccc(COc2ccccc2/C=N/NC(=O)c2cccnc2)cc1 | . | . | . | . | . | . | / | /
Oc1ccc(-c2nc3ccccc3s2)c(O)c1 | . | . | . | . | . | . | / | /
Cc1ccc[n+](C2C(c3ccc([N+](=O)[O-])cc3)C(C#N)=C([S-])NC2(O)C2CC2)c1 (stereo not drawn) | . | . | . | . | . | . | / | /
Cc1cc(C)n(-c2cc(N3CCN(S(=O)(=O)c4ccc(Br)cc4)CC3)ccc2[N+](=O)[O-])n1 | . | . | . | . | . | . | . | .
Nc1nonc1-n1nnc(C(=O)N/N=C/c2ccc(OCc3ccccc3F)cc2)c1CNc1ccccc1 | . | . | . | . | . | . | / | /
Cc1c(C(=O)C(C)C)n(C)c2ccccc12 | . | . | . | . | . | . | . | .
O=C(Nc1ccccc1)c1cc(C2CCCCN2S(=O)(=O)c2ccc(F)cc2F)on1 (stereo not drawn) | . | / | / | / | . | / | / | /
CC(C)n1nnnc1C1c2ccccc2C(=O)N1Cc1ccco1 (stereo not drawn) | + | / | / | / | . | / | . | .
Cc1cccc(-n2c(Cc3ccccc3)nnc2SCC(=O)N2CCOCC2)c1 | . | . | . | . | . | . | . | .
Cc1nc(C(=O)Nc2cccc(Cl)c2)nn1-c1cc(OC(C)C)c(Cl)cc1Cl | + | . | . | . | . | . | . | .
CCNC(=O)N(C)[C@H]1C[C@H]2c3[nH]c4ccccc4c3CCN2C[C@H]1[C@H](C)O | . | / | / | / | . | / | / | /
Cc1ccc(C(=O)OCC(=O)NC(C)c2ccccc2)s1 (stereo not drawn) | . | / | / | / | . | / | / | /
C[C@@H]1CN[C@@H](CCO)/C1=C\c1ccccc1 | . | / | / | / | . | / | / | /
CN(C)c1ncnc2c1ncn2C1OC(CO)C(O)C1O (stereo not drawn) | + | . | . | . | . | . | . | .
C[C@H](NC(=O)c1nc[nH]c1C(=O)N1CCN(c2ccccc2)CC1)c1ccccc1 | . | / | . | . | . | / | / | /
C=CCNc1ccccc1S(=O)(=O)NCc1ccccc1 | . | / | / | / | . | / | / | /
O=C(CNC(=O)c1cccc(Cl)c1)Nc1ccc(F)c(F)c1F | . | . | . | . | . | . | / | /
Cc1ccc(Cc2c(-c3ccc(C#N)cc3)nc3c(C)cc(Br)cn23)cc1 | . | / | / | / | . | / | / | /
CC1CN(C(=O)COC(=O)/C=C/c2cccc([N+](=O)[O-])c2)CC(C)O1 (stereo not drawn) | . | / | / | / | . | / | / | /
O=C(C[n+]1cccc2ccccc21)c1ccc(NC(=O)c2ccccc2)cc1 | . | . | . | . | . | . | / | /
Cc1cc(-c2cccs2)c2c(n1)sc1c(=O)[nH]c(=O)[nH]c12 | . | . | . | . | . | . | . | 36

High-throughput results from PubChem BioAssay.
